Series [1] addresses T1, Histamine H4 receptor (Homo sapiens, UniProt Q9H3N8). As to the kind of experiment: Displacement of [3H]histamine dihydrochloride from human histamine H4 receptor after 2.5 hrs by scintillation proximity assay. The essentials:
(§1)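 Human H4 receptor-expressing membranes (25 µg) incubated with 20 nM [³H]-histamine dihydrochloride and SPA beads. Buffer: 50 mM Tris pH 7.5, 5 mM EDTA, 0.5% BSA, 1% DMSO. Incubation 2.5 h at room temperature. Non-specific binding taken with excess histamine. Scintillation counting. IC50 from a 6-point semi-log dose-response, duplicate wells.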
(Loss of bound radioactivity is the signal in a displacement assay; it reports binding, not function.)

The nature of series [2]: Metabolic stability in rat microsomes assessed as drug remaining after 10 mins. In kind it is ADME, Microsome. As to conditions: for remaining at 10 min: read-out: Stability. The essentials: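 Compound incubated with rat liver microsomes. Parent remaining measured after 10 min, expressed as percent.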
In series [3] the target is T1, Histamine H4 receptor. As to the kind of experiment: Displacement of [3H]histamine human recombinant histamine H4 receptor. Summed up: as §1
In series [4] the target is T1, Histamine H4 receptor. As to the kind of experiment: Inverse agonist activity at human histamine H4 receptor assessed as inhibition of [35S]GTPgammaS binding after 15 mins by scintillation proximity assay relative to control. Type of series: functional. Also on record: concentration or dose not given beside the values.
Series [5] addresses T1, Histamine H4 receptor. As to the kind of experiment: Inverse agonist activity at human histamine H4 receptor assessed as inhibition of [35S]GTPgammaS binding after 15 mins by scintillation proximity assay. Type of series: functional. (Binding of GTPγS marks nucleotide exchange on a G protein.)
The nature of series [6]: Volume of distribution in Cynomolgus monkey. In kind it is ADME, organism-based, Macaca fascicularis. As to conditions: in vivo.
The subject of series [7] is Rattus norvegicus. As to the kind of experiment: Volume of distribution in rat at 5 mg/kg, po. Type of series: ADME, organism-based. Further details: dose 5 mg/kg, route oral. As to conditions: in vivo. Summed up: (§2)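 Rat pharmacokinetic study with oral dosing at 5 mg/kg.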
The nature of series [8]: Clearance in Cynomolgus monkey. Type of series: ADME, organism-based, Macaca fascicularis. Conditions: in vivo.
Series [9] in a line: Oral bioavailability in dog. In kind it is ADME, organism-based, Canis lupus familiaris. Conditions: in vivo.
Series [10] can be described thus: Clearance in rat at 5 mg/kg, po. In kind it is ADME, organism-based. Also on record: dose 5 mg/kg, route oral. Conditions: in vivo. The essentials: as §2
Series [11] is described as follows: Oral bioavailability in Cynomolgus monkey. Type of series: ADME, organism-based, Macaca fascicularis. As to conditions: in vivo.
Series [12] in a line: Volume of distribution in dog. Type of series: ADME, organism-based, Canis lupus familiaris. Conditions: in vivo.
Series [13] is described as follows: Clearance in dog. Type of series: ADME, organism-based, Canis lupus familiaris. Conditions: in vivo.
For series [14], the target named is Histamine H2 receptor (Homo sapiens, UniProt P25021). As to the kind of experiment: Binding affinity to histamine H2 receptor.
Histamine H2 receptor, sequence (P25021 whole entry): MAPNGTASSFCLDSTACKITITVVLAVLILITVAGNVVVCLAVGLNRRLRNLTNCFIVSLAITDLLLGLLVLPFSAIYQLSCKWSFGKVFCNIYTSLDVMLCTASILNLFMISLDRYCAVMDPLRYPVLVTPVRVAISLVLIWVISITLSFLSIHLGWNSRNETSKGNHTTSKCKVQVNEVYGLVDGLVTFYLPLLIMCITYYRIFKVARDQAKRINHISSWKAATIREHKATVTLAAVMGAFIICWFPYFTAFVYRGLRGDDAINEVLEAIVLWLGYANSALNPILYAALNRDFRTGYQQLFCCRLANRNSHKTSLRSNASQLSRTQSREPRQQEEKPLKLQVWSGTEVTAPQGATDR
The target of series [15] is Histamine H1 receptor (Homo sapiens, UniProt P35367). As to the kind of experiment: Binding affinity to histamine H1 receptor.
Histamine H1 receptor, sequence (P35367 whole entry): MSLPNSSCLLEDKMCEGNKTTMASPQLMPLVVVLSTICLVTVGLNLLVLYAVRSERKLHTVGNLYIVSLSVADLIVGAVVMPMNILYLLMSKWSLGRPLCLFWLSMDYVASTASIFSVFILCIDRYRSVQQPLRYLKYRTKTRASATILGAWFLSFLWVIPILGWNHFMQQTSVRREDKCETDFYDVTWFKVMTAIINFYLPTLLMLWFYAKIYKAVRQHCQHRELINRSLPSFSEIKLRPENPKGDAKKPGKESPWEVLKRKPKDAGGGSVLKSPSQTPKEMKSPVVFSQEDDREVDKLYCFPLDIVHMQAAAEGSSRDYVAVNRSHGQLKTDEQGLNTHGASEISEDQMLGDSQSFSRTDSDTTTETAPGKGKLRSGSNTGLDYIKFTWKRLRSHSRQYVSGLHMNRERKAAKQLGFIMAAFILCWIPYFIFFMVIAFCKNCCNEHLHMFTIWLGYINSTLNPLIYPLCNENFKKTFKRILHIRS
Series [16] addresses T2, CYP1A2 (Homo sapiens, UniProt P05177).
T2 sequence (P05177 whole entry): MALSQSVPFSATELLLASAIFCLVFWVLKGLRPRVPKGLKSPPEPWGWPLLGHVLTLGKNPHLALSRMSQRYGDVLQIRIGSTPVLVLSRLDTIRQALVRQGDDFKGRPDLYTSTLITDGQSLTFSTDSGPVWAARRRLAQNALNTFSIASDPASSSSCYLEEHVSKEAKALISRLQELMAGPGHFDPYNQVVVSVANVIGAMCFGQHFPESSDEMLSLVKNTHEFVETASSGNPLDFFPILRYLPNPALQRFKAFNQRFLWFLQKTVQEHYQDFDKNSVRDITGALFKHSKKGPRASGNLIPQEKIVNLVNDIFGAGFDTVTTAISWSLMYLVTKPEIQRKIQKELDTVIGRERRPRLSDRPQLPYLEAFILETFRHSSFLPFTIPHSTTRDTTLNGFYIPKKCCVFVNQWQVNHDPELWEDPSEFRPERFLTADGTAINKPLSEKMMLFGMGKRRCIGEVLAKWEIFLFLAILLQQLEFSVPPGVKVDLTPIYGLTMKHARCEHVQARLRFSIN
As to the kind of experiment: Inhibition of CYP1A2 at 1 uM. In kind it is ADME. Summed up:
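CYP1A2 inhibition tested at 1 µM. Percent inhibition reported.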

A short description of series [17]: Oral bioavailability in rat at 5 mg/kg. In kind it is ADME, organism-based. Conditions: in vivo. Summed up:
as §2

In series [18] the target is Histamine H3 receptor (Homo sapiens, UniProt Q9Y5N1). As to the kind of experiment: Binding affinity to histamine H3 receptor.
Histamine H3 receptor, sequence (Q9Y5N1 whole entry): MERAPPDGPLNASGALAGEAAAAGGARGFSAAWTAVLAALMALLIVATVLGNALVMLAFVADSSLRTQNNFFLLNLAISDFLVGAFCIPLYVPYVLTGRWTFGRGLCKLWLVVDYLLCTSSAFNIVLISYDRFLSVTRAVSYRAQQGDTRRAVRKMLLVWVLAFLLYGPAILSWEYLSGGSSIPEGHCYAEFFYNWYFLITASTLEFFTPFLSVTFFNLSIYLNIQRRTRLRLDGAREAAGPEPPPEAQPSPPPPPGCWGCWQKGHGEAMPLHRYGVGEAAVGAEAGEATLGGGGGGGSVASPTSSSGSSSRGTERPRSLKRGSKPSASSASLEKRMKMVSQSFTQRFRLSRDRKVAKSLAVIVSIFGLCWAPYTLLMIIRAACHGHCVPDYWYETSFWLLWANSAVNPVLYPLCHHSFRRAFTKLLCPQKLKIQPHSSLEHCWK
Series [19] is described as follows: Half life in rat microsomes. Type of series: ADME, Microsome.

By pIC50 is commonly meant −log10 of the IC50, conventionally taken in molar units. For orientation: inhibition means the relative decrease from the control value, in per cent. Usually clearance stands for a measure of how efficiently the substance is removed, as volume per time. For orientation: bioavailability means dose-corrected exposure relative to a reference, in per cent. As a reminder, the CL/F is clearance divided by bioavailability, as obtained after extravascular dosing. The term half-life denotes the time in which the quantity being followed falls by half.

pIC50: −log10 of the molar value.

T1 sequence (Q9H3N8 whole entry): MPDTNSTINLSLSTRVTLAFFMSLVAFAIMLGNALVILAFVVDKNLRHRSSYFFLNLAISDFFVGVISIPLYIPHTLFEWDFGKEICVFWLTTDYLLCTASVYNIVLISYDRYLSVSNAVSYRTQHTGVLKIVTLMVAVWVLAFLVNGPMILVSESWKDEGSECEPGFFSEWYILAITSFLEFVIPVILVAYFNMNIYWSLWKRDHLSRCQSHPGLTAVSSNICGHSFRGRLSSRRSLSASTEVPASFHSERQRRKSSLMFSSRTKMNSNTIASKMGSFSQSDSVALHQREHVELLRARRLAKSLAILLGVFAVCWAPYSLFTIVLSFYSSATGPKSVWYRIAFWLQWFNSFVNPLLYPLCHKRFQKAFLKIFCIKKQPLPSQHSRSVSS

As for `CN1C2CCC1CN(c1ncnc3c1oc1ccc(Cl)cc13)C2`, the negative logarithm of the IC50 (pIC50) in series [1] was 6.36. Besides, the remaining at 10 min in [2] was found to be 62%.
Take `CN1CCN(c2nc(C3CC3)nc3c2oc2ccc(Cl)cc23)CC1`: the negative logarithm of the IC50 (pIC50) in series [1] is 6.51. Besides, in series [2], the remaining at 10 min came to 8%.
In series [1], `CCNC1CCN(c2ncnc3c2oc2ccc(Cl)cc23)C1` (stereo not drawn) gave a negative logarithm of the IC50 (pIC50) of less than 5.00.
As for `CN[C@@H]1CCN(c2ncnc3c2oc2ccc(C)cc23)C1`, in [1], the pIC50 is 7.07. In addition, the remaining at 10 min in series [2] came out at 74%.
In the case of `CN1CCN(c2ncnc3c2oc2ccc(Cl)cc23)CC1`, the pIC50 in series [3] and in series [1] was 7.72 each time. Moreover, the remaining at 10 min in [2] was found to be 1%.
Regarding `CN1CCN(c2nc(C(F)(F)F)nc3c2oc2ccc(Cl)cc23)CC1`, the inhibition in series [4] stood at 100%. Besides, the pIC50 in series [1] is 7.08; in series [5], 7.41. The remaining at 10 min in series [2] was 7%.
In the case of `COc1nc(N2CCN(C)CC2)c2oc3ccc(Cl)cc3c2n1`, the negative logarithm of the IC50 (pIC50) in series [1] is 7.05. The remaining at 10 min in series [2] came to 13%.
As to `CN[C@@H]1CCN(c2nc(C(F)(F)F)nc3c2oc2ccc(Cl)cc23)C1`, the negative-log IC50 (pIC50) in series [1] was 4.85.
As for `CN1C[C@@H]2C[C@H]1CN2c1ncnc2c1oc1ccc(Cl)cc12`, in [4], the inhibition stood at 105%. Moreover, the figures for the pIC50 in [1] and in series [5] were 6.95 and 7.15, respectively. Besides, the remaining at 10 min in series [2] stood at 75%.
As for `Cc1nc(N2CCN(C)CC2)c2oc3ccc(Cl)cc3c2n1`, in series [1], the pIC50 is 7.43. In addition, the remaining at 10 min in series [2] was 0%.
Turning to `Clc1ccc2oc3c(N4CCN5CCCC5C4)ncnc3c2c1` (stereo not drawn), the negative logarithm of the IC50 (pIC50) in series [1] was 6.63. For the same compound, in [2], the remaining at 10 min came to 0%.
The compound `CC1CN(c2ncnc3c2oc2ccc(Cl)cc23)CC(C)N1C` (stereo not drawn) showed a negative-log IC50 (pIC50) in series [1] of 5.00.
For `CNC1(C)CCN(c2ncnc3c2oc2ccc(Cl)cc23)C1` (stereo not drawn), the pIC50 in series [1] was 5.85.
The compound `CNC1CCN(c2ncnc3c2oc2ccc(-c4ccccc4)cc23)C1` (stereo not drawn) gave a pIC50 in series [1] of less than 5.00. The remaining at 10 min in series [2] is 97%.
Turning to `CNC1CN(c2ncnc3c2oc2ccc(Cl)cc23)C1`, the inhibition in [4] came out at 149%. For the same compound, the pIC50 in series [1] was 7.06; in series [5], 7.12. Besides, the remaining at 10 min in series [2] was found to be 89%.
On to `CNC1CCN(c2ncnc3c2oc2ccc(Cl)cc23)C1` (stereo not drawn), for which the negative-log IC50 (pIC50) in series [1] was 7.02. The remaining at 10 min in series [2] was found to be 80%.
Compound `CNC1CCN(c2ncnc3c2oc2ccc(Cl)cc23)CC1` showed a negative logarithm of the IC50 (pIC50) in [1] of less than 5.00.
In the case of `CN[C@@H]1CCN(c2ncnc3c2oc2ccc(C(F)(F)F)cc23)C1`, the negative logarithm of the IC50 (pIC50) in series [1] was 7.52. Further, the remaining at 10 min in series [2] amounted to 59%.
`CN[C@@H]1CCN(c2ncnc3c2oc2cc(Cl)ccc23)C1` showed a pIC50 in series [1] of 6.77.
`CC1CN(c2ncnc3c2oc2ccc(Cl)cc23)CCN1C` (stereo not drawn) had a pIC50 in [1] of 5.72. Also, the remaining at 10 min in [2] was 1%.
With `CN[C@@H]1CCN(c2nc(N)nc3c2oc2ccc(Cl)cc23)C1`, the Vd amounted to 25 L/kg in series [6], 71 L/kg in [7] and 26 L/kg in series [12]. For the same compound, the clearance in series [8] was found to be 62 mL/min/kg; in [13], 52 mL/min/kg. Further, the bioavailability came to 36% in [9], 99% in series [11] and 5% in series [17]. Besides, the inhibition in series [4] is 138%. In series [10], the CL/F was 117 mL/min/kg. Moreover, the pIC50 in series [14] is less than 4.52; in series [15], less than 4.52; in series [1], 9.00; in series [18], 5.24; in [5] it was 8.52. Besides, the inhibition at 1 µM in series [16] was determined as 45%. Further, the remaining at 10 min in [2] came out at 62%. The half-life in series [19] is 13 min.
Turning to `CN1CC2CCC1CN2c1ncnc2c1oc1ccc(Cl)cc12` (stereo not drawn), the pIC50 in series [1] is 6.77. Besides, in [2], the remaining at 10 min came to 66%.
Regarding `CN1CCN(c2nc(C(=O)O)nc3c2oc2ccc(Cl)cc23)CC1`, the pIC50 in [1] is less than 5.00. The remaining at 10 min in series [2] was 106%.
Take `CN[C@@H]1CCN(c2ncnc3c2oc2ccc(Cl)cc23)C1`: the results for the pIC50 in series [1] and in series [5] were 7.48 and 7.39, respectively. In addition, the Stability in [2] (10 min) was 92%. The compound further displayed a t1/2 in series [19] of 19 min.
As for `CN(C)C1CCN(c2ncnc3c2oc2ccc(Cl)cc23)C1` (stereo not drawn), the pIC50 in series [1] is 4.68. For the same compound, the remaining at 10 min in [2] was found to be 18%.
In the case of `CN[C@H]1CCN(c2ncnc3c2oc2ccc(Cl)cc23)C1`, in [4], the inhibition is 122%. For the same compound, the figures for the negative logarithm of the IC50 (pIC50) in [1] and in series [5] were 6.55 and 6.53, respectively. For the same compound, the remaining at 10 min in [2] amounted to 103%. In series [19], this compound gave a half-life of 73 min.
As to `CN1CCN(c2nc(O)nc3c2oc2ccc(Cl)cc23)CC1`, the negative logarithm of the IC50 (pIC50) in series [1] is 6.00. In addition, the remaining at 10 min in series [2] was found to be 83%.
In the same order, the values of `CNC1CCN(c2nc(C)nc3c2oc2ccc(Cl)cc23)C1` (stereo not drawn) are 5.80 and 95%.
In series [1], `CN1CCN(c2nc(-c3ccccc3)nc3c2oc2ccc(Cl)cc23)CC1` had a pIC50 of less than 4.52. Further, the remaining at 10 min in series [2] was 40%.
On to `Clc1ccc2oc3c(N4CC5CCCNC5C4)ncnc3c2c1` (stereo not drawn), for which the negative logarithm of the IC50 (pIC50) in [1] was 5.85.
As to `CNC1CCCN(c2ncnc3c2oc2ccc(Cl)cc23)C1` (stereo not drawn), the pIC50 in series [1] is less than 5.00.
Regarding `CN[C@H]1CCN(c2nc(N)nc3c2oc2ccc(Cl)cc23)C1`, the pIC50 in [1] was 7.89; in series [5] it was 8.40. For the same compound, in series [2], the remaining at 10 min was determined as 68%. The compound further showed a half-life in [19] of 21 min.
`CNC(=O)c1ccc2oc3c(N4CCC(NC)C4)ncnc3c2c1` (stereo not drawn) showed a negative-log IC50 (pIC50) in [1] of less than 4.52.
In the case of `NC1CCN(c2ncnc3c2oc2ccc(Cl)cc23)C1` (stereo not drawn), the pIC50 in [1] is 6.90. The remaining at 10 min in series [2] amounted to 107%.
As for `CNC1CCN(c2ncnc3c2oc2ccc(C(=O)O)cc23)C1` (stereo not drawn), in [1], the negative-log IC50 (pIC50) was less than 4.52. Also, in [2], the remaining at 10 min amounted to 80%.
`CNC1CCN(c2ncnc3c2oc2ccc(C#N)cc23)C1` (stereo not drawn) had a pIC50 in series [1] of 5.21. Besides, in series [2], the remaining at 10 min was 95%.
